Test results as given in ChEMBL document CHEMBL3865794, “Novel securinine derivatives as topoisomerase I based antitumor agents” (Eur J Med Chem, 2016).
Activity calls are given as the source filed them. The rule behind the calls is not given here.

Assays:
[1] = Growth inhibition of human A549 cells after 72 hrs by MTT assay; format: functional, cell-based; conditions: Homo sapiens, A549, 72 h
How it was run: (§1)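 Cells seeded at 5 × 10³ per well and incubated overnight in medium with 10% FBS. Medium then replaced with fresh medium containing compound at […] for 72 h. MTT (5 mg/mL stock, 20 µL per well) added for 4 h at 37 °C, formazan dissolved in DMSO, absorbance read at 570 nm. Each dose run in parallel triplicate. IC50 taken from mean absorbance versus concentration curves.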

[2] = Growth inhibition of human HeLa cells after 72 hrs by MTT assay; format: functional, cell-based; conditions: Homo sapiens, HeLa, 72 h; how it was run: as §1
[3] = Growth inhibition of human HepG2 cells after 72 hrs by MTT assay; format: functional, cell-based; conditions: Homo sapiens, HepG2, 72 h; how it was run: as §1
[4] = Growth inhibition of human SH-SY5Y cells after 72 hrs by MTT assay; format: functional, cell-based; conditions: Homo sapiens, SH-SY5Y, 72 h; how it was run: as §1
[5] = Growth inhibition of human L02 cells after 72 hrs by MTT assay; format: cell-based; conditions: L02, 72 h; how it was run: as §1
A549 = assay: Selectivity index, ratio of IC50 for human L02 cells to IC50 for human A549 cells; format: functional
[6] = target: T1, DNA topoisomerase 1 (Homo sapiens) (UniProt P11387); assay: Inhibition of DNA topoisomerase 1 (unknown origin) assessed as reduction in relaxation of supercoiled pBR322 plasmid DNA at 100 uM incubated for 30 mins by agarose gel electrophoresis relative to control
T1 sequence (whole entry): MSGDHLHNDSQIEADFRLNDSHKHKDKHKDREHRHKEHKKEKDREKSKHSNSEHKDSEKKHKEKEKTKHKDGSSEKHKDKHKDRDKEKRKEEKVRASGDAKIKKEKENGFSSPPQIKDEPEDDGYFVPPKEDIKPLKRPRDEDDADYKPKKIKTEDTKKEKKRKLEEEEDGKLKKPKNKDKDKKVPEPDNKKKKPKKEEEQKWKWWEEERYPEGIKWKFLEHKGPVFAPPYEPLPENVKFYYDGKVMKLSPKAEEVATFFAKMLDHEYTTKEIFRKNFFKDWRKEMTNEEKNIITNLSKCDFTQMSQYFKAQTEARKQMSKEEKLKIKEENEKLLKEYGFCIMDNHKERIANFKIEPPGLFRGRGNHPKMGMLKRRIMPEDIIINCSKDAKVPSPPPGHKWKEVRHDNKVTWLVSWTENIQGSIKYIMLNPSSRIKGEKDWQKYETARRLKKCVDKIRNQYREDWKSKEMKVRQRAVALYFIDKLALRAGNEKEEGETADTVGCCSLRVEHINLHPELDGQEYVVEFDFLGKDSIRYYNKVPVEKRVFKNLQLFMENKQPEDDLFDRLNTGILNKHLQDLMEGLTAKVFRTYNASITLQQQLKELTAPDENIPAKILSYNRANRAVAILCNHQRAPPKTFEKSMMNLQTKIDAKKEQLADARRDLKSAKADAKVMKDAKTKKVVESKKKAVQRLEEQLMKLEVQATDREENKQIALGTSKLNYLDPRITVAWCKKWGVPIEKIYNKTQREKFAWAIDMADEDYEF
How it was run: (§2)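 Supercoiled pBR322 DNA incubated with Topo I in the presence or absence of compound for 30 min at 37 °C. Reaction stopped with dye solution of bromophenol blue, xylene cyanol and glycerol. Products run on 1% agarose in 1× TAE for 40 min, then EB-stained and UV-imaged. Inhibition rate derived from gel gray-scale analysis relative to control. Camptothecin served as positive control.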

[7] = target: T1, DNA topoisomerase 1 (Homo sapiens); assay: Inhibition of DNA topoisomerase 1 (unknown origin) assessed as reduction in relaxation of supercoiled pBR322 plasmid DNA incubated for 30 mins by agarose gel electrophoresis; how it was run: as §2
Bos taurus [8] = species on record: Bos taurus; assay: Inhibition of calf thymus DNA topoisomerase 1-mediated DNA cleavage assessed as drug-enzyme-DNA covalent ternary complex formation by measuring increase in linear band using negatively supercoiled pBR322 plasmid DNA as substrate at 25 to 50 uM after 30 mins by agarose gel electrophoresis
How it was run: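 Calf thymus Topo I (30 units) and negatively supercoiled pBR322 in Topo I buffer (pH 7.5), 30 min at 37 °C. Test compounds at 25–200, camptothecin at […]. Trapped with 1% SDS, then proteinase K 0.8 mg/mL, 10 min at 50 °C. 1% agarose/TAE run 30 min at 60 V, ethidium bromide stain, second 30-min electrophoresis. Scored as supercoiled-to-nicked/linear conversion under UV.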

[9] = target: T1, DNA topoisomerase 1 (Homo sapiens); assay: Inhibition of DNA topoisomerase 1 (unknown origin) assessed as reduction in topoisomerase 1-DNA complex formation preincubated for 20 mins followed by supercoiled pBR322 plasmid DNA addition measured after 3 mins by electrophoretic mobility shift assay
[10] = Antiproliferative activity against human SW480 cells after 48 hrs by MTT assay; format: functional, cell-based; conditions: SW480, 48 h
Bos taurus [11] = species on record: Bos taurus; assay: Inhibition of calf thymus DNA topoisomerase 1 assessed as DNA-insertion by measuring reduction in conversion of negatively supercoiled pBR322 plasmid DNA to relaxed DNA at 25 uM preincubated followed by substrate addition measured after 30 mins by ethidium bromide staining based agarose gel electrophoresis
How it was run: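 Calf thymus Topo I (20 units) and negatively supercoiled pBR322 DNA with test compound or ethidium bromide in Topo I buffer (50 mM Tris-HCl pH 7.5, 10 mM MgCl2, 50 mM KCl, 0.1 mM EDTA, 0.5 mM DTT, BSA), 30 min at 37 °C. 1% agarose gel in 1× TAE, 40 min. Ethidium bromide stain 30 min, UV imaging.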

| SMILES | IC50 [1] [µM] | IC50 [2] [µM] | IC50 [3] [µM] | IC50 [4] [µM] | IC50 [5] [µM] | Ratio IC50 (A549) | inhibition [6] [%] | inhibition [7] | inhibition (Bos taurus [8]) | inhibition [9] | IC50 [10] [µM] | inhibition (Bos taurus [11]) |
| --- | --- | --- | --- | --- | --- | --- | --- | --- | --- | --- | --- | --- |
| O=C1O[C@@]23C[C@@H](C=CC2=C1C(O)c1ccc(C(F)(F)F)cc1)N1CCCC[C@@H]13 (stereo in doubt; 4a-6) | 2.91 | 8.99 | 2.42 | 8.57 | 18.2 | 6.26 - 7.56 |  |  |  |  |  |  |
| O=C1O[C@@]23C[C@@H](C=CC2=C1C(O)c1ccc([N+](=O)[O-])cc1)N1CCCC[C@@H]13 (stereo partly specified) | 2.21 | 8.26 | 4.13 | 8.5 | 16.7 | 6.26 - 7.56 | 56.7 | Dose-dependent effect |  |  |  |  |
| CC[C@@]1(O)C(=O)OCc2c1cc1n(c2=O)Cc2cc3ccccc3nc2-1 [CAMPTOTHECIN] | 0.12 | 59.1 | 29.8 | > 100 |  |  |  |  | Active |  |  |  |
| O=C1O[C@@]23C[C@@H](C=CC2=C1[C@H](O)c1ccc([N+](=O)[O-])cc1)N1CCCC[C@@H]13 | 2.23 | 8 | 4.19 | 8.48 |  |  |  |  |  | Dose-dependent effect |  |  |
| O=C1C=C2C=C[C@@H]3C[C@@]2(O1)[C@H]1CCCCN31 [SECURININE] | 23.6 | 50.2 | 36.9 | 78.9 |  |  | 23.9 |  |  |  | 25.9 |  |
| CC[n+]1c(-c2ccccc2)c2cc(N)ccc2c2ccc(N)cc21 |  |  |  |  |  |  |  |  |  |  |  | Active |
